Bioassay records as filed in PubChem.
The list is not random: actives were taken first. Their share in the collection is about 2.8%.
PP1 inh = blocks human PP1-alpha phosphatase, a PP5 counter-screen. 320,000 tested, 0.9% active. purified PP1alpha, OMFP fluorescence. P62136. inhibition, % at 6.7 µM. AID 2235;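 active means inhibition above the mean inhibition of all tested compounds plus 3 SD, computed separately for each screening campaign, cut at about 15% in these data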
AI-2 QS mod = modulators of Vibrio harveyi AI-2 quorum sensing system; Vibrio harveyi JMH597 AI-2 luminescence/OD600 ratio, 9 h; stronger effect = lower value; strain lacks LuxN and CqsS sensors; 0 = neutral-control median; activity change, % at 7.5 µM; 300,000 tested, 0.4% active; AID 2094; in the data active means activity change below about -75%, passing the limit was not always enough;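 further: luminescence divided by OD600 gain over 9 h not by final OD600 alone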
UBC13 polyUb = inhibitors of human UBC13 polyubiquitin chain formation | TR-FRET | inhibition, % at 20 µM | 330,000 tested, 0.47% active | AID 485273; in the data active means inhibition above about 45%, passing the limit was not always enough
T cruzi inh = T. cruzi replication inhibition | T. cruzi beta-gal in NIH3T3, luminescence, 90 h | 300,000 tested, 1.4% active | inhibition, % (test concentration not listed);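 active means mean inhibition across valid replicates above about 55%, limit read from the data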;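 further: signal also drops with host cell toxicity which is not excluded here; 0% = plate median of DMSO wells and 100% = zero luminescence signal; higher percent means less beta-gal luminescence so fewer parasites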
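Material: NIH/3T3 host cells with β-galactosidase reporter T. cruzi; Input: 5,000 host fibroblasts per well; Medium: DMEM, 2% fetal bovine serum; Compound: 50 nL DMSO compound solution per well; Schedule: 3 h host attachment, then at least 90 h co-culture; Detection: luminescent β-galactosidase signal after 60 min lysis.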
pCIP destab = compounds decreasing mouse p/CIP protein stability; F442A p/CIP-EGFP cells, EGFP fluorescence, 16 h; decrease of EGFP signal, % at 10 µM; 290,000 tested, 0.01% active; AID 1984;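 active means EGFP signal decrease of at least 30% at 10 µM or well 3 SD below plate mean, unless failing retest; inactive means the rest, including hits failing retest or dose response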
Target sequence (Q05BA5 1-1403): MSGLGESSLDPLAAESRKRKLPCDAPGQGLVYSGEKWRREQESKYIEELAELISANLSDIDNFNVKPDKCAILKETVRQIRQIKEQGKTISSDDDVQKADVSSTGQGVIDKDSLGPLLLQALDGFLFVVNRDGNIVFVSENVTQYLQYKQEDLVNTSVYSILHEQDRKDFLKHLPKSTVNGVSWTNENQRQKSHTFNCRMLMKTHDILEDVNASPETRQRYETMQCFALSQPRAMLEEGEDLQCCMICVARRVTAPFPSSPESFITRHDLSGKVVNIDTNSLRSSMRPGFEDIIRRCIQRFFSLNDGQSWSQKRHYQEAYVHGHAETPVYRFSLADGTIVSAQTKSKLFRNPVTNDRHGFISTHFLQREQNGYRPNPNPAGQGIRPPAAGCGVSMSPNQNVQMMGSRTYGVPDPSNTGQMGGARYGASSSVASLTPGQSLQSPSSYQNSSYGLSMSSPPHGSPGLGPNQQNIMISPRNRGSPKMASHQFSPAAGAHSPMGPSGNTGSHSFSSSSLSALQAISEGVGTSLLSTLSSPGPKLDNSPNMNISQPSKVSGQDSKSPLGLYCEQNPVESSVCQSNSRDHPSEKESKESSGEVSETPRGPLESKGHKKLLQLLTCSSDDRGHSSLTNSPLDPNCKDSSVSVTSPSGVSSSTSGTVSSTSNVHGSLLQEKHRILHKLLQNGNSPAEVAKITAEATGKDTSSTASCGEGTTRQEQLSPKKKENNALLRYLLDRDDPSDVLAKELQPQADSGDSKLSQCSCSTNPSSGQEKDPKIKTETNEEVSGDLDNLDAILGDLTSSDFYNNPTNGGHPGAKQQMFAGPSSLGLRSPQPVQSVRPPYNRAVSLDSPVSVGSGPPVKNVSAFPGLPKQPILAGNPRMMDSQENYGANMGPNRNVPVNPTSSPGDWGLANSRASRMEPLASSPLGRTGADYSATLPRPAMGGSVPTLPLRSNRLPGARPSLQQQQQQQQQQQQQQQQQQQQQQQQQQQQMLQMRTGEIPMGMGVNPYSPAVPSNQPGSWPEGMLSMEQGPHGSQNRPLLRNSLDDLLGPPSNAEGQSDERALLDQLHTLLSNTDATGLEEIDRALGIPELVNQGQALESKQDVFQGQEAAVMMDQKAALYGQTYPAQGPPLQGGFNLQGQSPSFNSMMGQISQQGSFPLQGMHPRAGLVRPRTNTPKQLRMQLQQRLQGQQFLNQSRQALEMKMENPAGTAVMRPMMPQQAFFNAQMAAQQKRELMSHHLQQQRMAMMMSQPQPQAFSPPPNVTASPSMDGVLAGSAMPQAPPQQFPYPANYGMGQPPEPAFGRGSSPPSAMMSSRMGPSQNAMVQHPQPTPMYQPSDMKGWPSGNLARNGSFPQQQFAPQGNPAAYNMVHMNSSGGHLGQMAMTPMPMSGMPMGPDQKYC
An asterisk follows results filed as active.

Screening C(=N\Nc1nc2ccccc2[nH]1)/c1cccc2nccnc12 returned PP1 inh -0.8, AI-2 QS mod -3.8, UBC13 polyUb -34.0, T cruzi inh 12.6 and pCIP destab 2.0.
`Cc1ccc(-c2nn(-c3ccc(F)cc3)cc2C(=O)N(C)CC(=O)Nc2ccc(N3CCOCC3)cc2)cc1` gave PP1 inh -4.2, AI-2 QS mod 28.7, UBC13 polyUb -1.3 and T cruzi inh 11.9.
For COC(=O)c1ccc(Cn2nnc3c(=O)[nH]c(C4CCN(S(=O)(=O)c5cc(C)ccc5C)CC4)nc32)cc1 the results were PP1 inh 16.3*, AI-2 QS mod 10.2, UBC13 polyUb 4.8, T cruzi inh 6.8 and pCIP destab -2.6.
`Cc1cc(C(=O)CN2C(=O)C(=O)N(Cc3ccco3)C2=O)c(C)n1CCc1ccc(F)cc1` gave PP1 inh 16.9* and UBC13 polyUb -5.2.
CCn1c(Cl)c(C=O)s/c1=N\S(=O)(=O)c1ccccc1 was read as PP1 inh -3.5, AI-2 QS mod 25.4, UBC13 polyUb -17.1, T cruzi inh 54.7* and pCIP destab -16.6.
Screening N#C/C(=C\c1c(F)cccc1Cl)c1nn(-c2ccccc2)c(-n2cccc2)c1C#N returned PP1 inh 1.5, AI-2 QS mod 14.0, UBC13 polyUb -9.5, T cruzi inh 41.4 and pCIP destab 1.8.
`O=P(CCCCCCCCCP(=O)(c1ccccc1)c1ccccc1)(c1ccccc1)c1ccccc1` gave PP1 inh 10.9, AI-2 QS mod 2.7, UBC13 polyUb 9.8, T cruzi inh 60.8* and pCIP destab -11.5.
C/C(=N/NC(=O)C(O)(c1ccccc1)c1ccccc1)c1ccc([N+](=O)[O-])o1 was read as PP1 inh -4.3, AI-2 QS mod 95.6, UBC13 polyUb -2.4, T cruzi inh 75.0* and pCIP destab 9.1.
Screening CC(Cl)C(=O)N1c2ccccc2CCc2ccccc21 (stereo unspecified) returned PP1 inh -2.0, AI-2 QS mod 6.4, UBC13 polyUb 0.8, T cruzi inh -6.5 and pCIP destab -15.6.
For Cc1cc(C)c(OCCCCN(C)C)c(Br)c1 the results were PP1 inh 1.2, AI-2 QS mod 14.9, UBC13 polyUb -1.3, T cruzi inh 70.5* and pCIP destab 24.5.
`CCOCCCN(C)C1CCN(C(=O)c2oc3ccccc3c2NC(=O)c2ccc(F)cc2)CC1` gave PP1 inh -2.4, AI-2 QS mod 14.7, UBC13 polyUb 2.3, T cruzi inh 56.4* and pCIP destab -8.5.
CCc1ccc(N(CC(=O)NC2CC2)S(=O)(=O)c2ccc(C)cc2)cc1 was read as PP1 inh -4.6, AI-2 QS mod 0.3, UBC13 polyUb -8.5, T cruzi inh 14.9 and pCIP destab -1.8.
`Cc1cc(=O)n2[nH]c(-c3ccsc3-n3c(C)ccc3C)cc2n1` gave PP1 inh 16.1*, AI-2 QS mod 20.9, UBC13 polyUb 11.7, T cruzi inh -15.5 and pCIP destab -10.1.
O=C(NNc1ccccc1)C(=O)NNS(=O)(=O)c1ccc(CCCl)cc1 was read as PP1 inh -2.4, AI-2 QS mod 35.2, UBC13 polyUb 4.5, T cruzi inh 71.7* and pCIP destab -15.0.
`Cc1ccc2nc(Cl)c(/C=N/Nc3ccc(C(=O)O)cc3)cc2c1` gave PP1 inh 3.7, AI-2 QS mod 8.6, UBC13 polyUb 4.5, T cruzi inh 0.1 and pCIP destab -17.5.
`COc1ccc(S(=O)(=O)Nc2cccc3c2O[C@H](CN(C)S(=O)(=O)c2cn(C)cn2)[C@@H](C)CN([C@H](C)CO)C3=O)cc1` gave UBC13 polyUb -1.3.
`COc1ccccc1C(C)Nc1nc(-c2cccnc2)nc2ccccc12` (stereo unspecified) gave PP1 inh 6.2, AI-2 QS mod 24.9, UBC13 polyUb 17.4, T cruzi inh 53.2 and pCIP destab -9.2.
`CN(Cc1ccccn1)C(=O)CC1C(=O)NCCN1Cc1ccc(F)cc1Cl` (stereo unspecified) gave PP1 inh -2.8, AI-2 QS mod 3.5, UBC13 polyUb -8.8, T cruzi inh 0.5 and pCIP destab -7.4.
Cc1nnc2ccc(-c3cccc(NS(C)(=O)=O)c3)nn12 was read as PP1 inh -4.3, AI-2 QS mod 16.7, UBC13 polyUb 4.1, T cruzi inh -7.8 and pCIP destab 7.4.
For OC(COc1ccc2ccccc2c1Br)Cn1ccnc1 (stereo unspecified) the results were PP1 inh 1.2, AI-2 QS mod 42.1, UBC13 polyUb 16.3, T cruzi inh 63.4* and pCIP destab 5.9.
For O=C(CSc1nnc(COc2ccc(Cl)cc2)o1)N1CCCC1 the results were PP1 inh -0.9, AI-2 QS mod 27.7, UBC13 polyUb -6.6, T cruzi inh -15.2 and pCIP destab -7.4.
